Assay results published in ChEMBL document CHEMBL4130398, “Cyperaceae Species Are Potential Sources of Natural Mammalian Arginase Inhibitors with Positive Effects on Vascular Function” (J Nat Prod, 2017).

What was measured:
Bos taurus = organism: Bos taurus; experiment: Inhibition of bovine liver arginase assessed as reduction in urea production at 100 uM using L-arginine as substrate after 60 mins in presence of MnCl2 by alpha-isonitrosopropiophenone reagent based spectrophotometric analysis relative to control
Summary of the method: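 Purified bovine liver arginase I (0.025 U/μL in Tris-HCl 50 mM pH 7.5 with 0.1% BSA) with 10 mM MnCl2 cofactor, inhibitor from DMSO stock diluted in water, and L-arginine (0.05 M, pH 9.7). Incubated 60 min at 37 °C. Acid quench, then α-isonitrosopropiophenone at 100 °C for 45 min, A550. Activity relative to solvent control; three experiments in duplicate, mean ± SEM.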

[1] = Inhibition of bovine liver arginase assessed as reduction in urea production using L-arginine as substrate after 60 mins in presence of MnCl2 by alpha-isonitrosopropiophenone reagent based spectrophotometric analysis; set-up: species or system Bos taurus
Summary of the method: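 Purified bovine liver arginase I with MnCl2 (10 mM) in Tris-HCl pH 7.5/BSA buffer, L-arginine substrate (0.05 M, pH 9.7). Inhibitors from 70 mM DMSO stocks, final 0.1–1000 μM in the well. 60 min at 37 °C, then urea read with α-isonitrosopropiophenone at 550 nm. IC50 taken from semilog plots of inhibition relative to solvent control; three experiments in triplicate, mean ± SEM.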

Structure (SMILES) | inhibition (Bos taurus) [%] | IC50 [1] [µM]
Oc1ccc(/C=C/c2cc(O)cc3c2[C@H](c2cc(O)cc(O)c2)[C@@H](c2ccc(O)cc2)O3)cc1 | 80 to 90 | 27.8
Oc1cc(O)cc(/C=C/c2ccc(O)c(O)c2)c1 [PICEATANNOL] | 80 to 90 | 12.6
OC[C@H]1O[C@@H](Oc2cc(/C=C/c3ccc(O)cc3)cc(O[C@@H]3O[C@H](CO)[C@@H](O)[C@H](O)[C@H]3O)c2)[C@H](O)[C@@H](O)[C@@H]1O | 80 to 90 | –
Oc1ccc([C@H]2Oc3cc(O)cc([C@@H]4[C@H](c5cc(O)cc(O)c5)[C@@H](c5ccc(O)cc5)O[C@@H]4c4ccc(O)cc4)c3[C@@H]2c2cc(O)cc3c2[C@@H](c2cc(O)cc(O)c2)[C@H](c2ccc(O)cc2)O3)cc1 | 80 to 90 | –
Oc1ccc([C@H]2Oc3cc(O)cc([C@@H]4[C@H](c5cc(O)cc(O)c5)[C@@H](c5ccc(O)cc5)O[C@@H]4c4ccc(O)cc4)c3[C@@H]2c2cc(O)cc3c2[C@@H](c2cc(O)cc(O)c2)[C@H](c2ccc(O)c(O)c2)O3)cc1 | 80 to 90 | 25.3
Oc1cc(O)cc([C@@H]2[C@@H](c3ccc(O)c(O)c3)c3cc(O)c(O)cc3[C@@H]3c4c(O)cc(O)cc4[C@@H]4c5c(cc(O)cc5[C@H]32)O[C@H]4c2ccc(O)c(O)c2)c1 | 80 to 90 | 12.2
N=C(NO)NCC[C@H](N)C(=O)O [NOR-NOHA] | – | 1.7
Oc1cc(O)cc([C@@H]2c3c(/C=C/c4ccc(O)c(O)c4)cc(O)cc3O[C@H]2c2ccc(O)c(O)c2)c1 | 80 to 90 | 22.6
Oc1ccc([C@H]2c3c(O)cc(O)cc3[C@H]3c4c(cc(O)cc4[C@@H]2O)O[C@H]3c2ccc(O)cc2)cc1 | 80 to 90 | 182
